Test results published in ChEMBL document CHEMBL4138106, “Indole-coumarin-thiadiazole hybrids: An appraisal of their MCF-7 cell growth inhibition, apoptotic, antimetastatic and computational Bcl-2 binding potential” (Eur J Med Chem, 2017).
The source made the active and inactive calls. The calls are words filed in the database; no cut-off is given here.

Assays:
MCF7 [1] = experiment: Induction of apoptosis in human MCF7 cells assessed as cell shrinkage at 10 uM after 24 hrs by Acridine orange-ethidium bromide dual staining based fluorescence microscopic analysis; format: functional
MCF7 [2] = experiment: Induction of apoptosis in human MCF7 cells assessed as deviations in cell morphology at 10 uM after 24 hrs by Acridine orange-ethidium bromide dual staining based fluorescence microscopic analysis; format: functional
MCF7 [3] = experiment: Induction of apoptosis in human MCF7 cells assessed as late apoptotic cells at 10 uM after 24 hrs by Acridine orange-ethidium bromide dual staining based fluorescence microscopic analysis; format: functional, cell-based
How it was run: (§1)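 MCF-7 cells in 96-well plates exposed to test compound for 24 h at 37 °C in 5% CO2. Gross morphology first checked by phase contrast. Medium then removed and acridine orange (7.5 μg)/ethidium bromide (25 μg) stain added. Cells viewed by fluorescence microscopy through an FITC filter and scored as viable, early apoptotic, late apoptotic or nonviable by colour and nuclear form, against vehicle control.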

Vero = experiment: Cytotoxicity against African green monkey Vero cells assessed as growth inhibition after 48 hrs by MTT assay; format: cell-based; conditions: Chlorocebus sabaeus
How it was run: (§2)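 Cells grown in DMEM with 10% FBS plus antibiotics at 37 °C under 5% CO2. 5×10^3 cells/well seeded and cultured overnight, then exposed to a range of concentrations for 48 h. Working dilutions made in DMEM from 25 mM DMSO stocks, with DMSO vehicle controls and vincristine as positive control. MTT at 1 mg/mL for 4 h, formazan dissolved in DMSO, A570. Viability taken relative to vehicle after blank subtraction.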

MCF7 [4] = experiment: Induction of apoptosis in human MCF7 cells assessed as loss of cell membrane integrity at 10 uM after 24 hrs by Acridine orange-ethidium bromide dual staining based fluorescence microscopic analysis; format: functional
MCF7 [5] = experiment: Inhibition of cell migration of human MCF7 cells after 24 hrs by inverted microscopy based monolayer wound healing migration assay; format: functional
How it was run: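 About 1×10^5 MCF-7 cells/well grown in DMEM to 80% confluence, then a single scratch made. Debris washed off with PBS and cells treated with test compound, with vincristine as positive control and a vehicle control. Wound gap imaged at 0, 24 and 48 h by inverted microscopy with a stage and eyepiece micrometer. Run in triplicate.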

MCF7 [6] = experiment: Induction of apoptosis in human MCF7 cells assessed as fragmented nuclei formation at 10 uM after 24 hrs by Acridine orange-ethidium bromide dual staining based fluorescence microscopic analysis; format: functional, cell-based; how it was run: as §1
MCF7 [7] = experiment: Induction of apoptosis in human MCF7 cells assessed as expression in caspase 2 at 10 uM after 24 hrs by spectrofluorimetric analysis; format: functional, cell-based
How it was run: (§3)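 Initiator caspases 2, 8 and 9 measured in MCF-7 cells after 24 h exposure to 10 μM, using a fluorogenic caspase profiling kit (ex 380/em 460 nm). Signals normalized to vehicle control, set as 1, and expressed as fold change. Mean ± SD of three independent trials.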

MCF7 [8] = experiment: Induction of apoptosis in human MCF7 cells assessed as formation of apoptotic body at 10 uM after 24 hrs by Acridine orange-ethidium bromide dual staining based fluorescence microscopic analysis; format: functional, cell-based
MCF7 [9] = experiment: Induction of apoptosis in human MCF7 cells assessed as nuclear chromatin condensation at 10 uM after 24 hrs by Hoechst 33342 staining based bright blue field inverted fluorescence microscopic analysis; format: functional, cell-based
How it was run: (§4)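 Treated MCF-7 cells were incubated for 10 min with Hoechst 33342 stock diluted 1:2,000 in PBS. Nuclei were examined by inverted fluorescence microscopy for condensation and fragmentation, compared with vehicle-control cells.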

MCF7 [10] = experiment: Induction of apoptosis in human MCF7 cells assessed as nuclear fragmented DNA formation at 10 uM after 24 hrs by Hoechst 33342 staining based bright blue field inverted fluorescence microscopic analysis; format: functional, cell-based; how it was run: as §4
MCF7 [11] = experiment: Induction of apoptosis in human MCF7 cells assessed as dead cells at 10 uM after 24 hrs by Acridine orange-ethidium bromide dual staining based fluorescence microscopic analysis; format: functional, cell-based; how it was run: as §1
MCF7 [12] = experiment: Induction of apoptosis in human MCF7 cells assessed as early apoptotic cells at 10 uM after 24 hrs by Acridine orange-ethidium bromide dual staining based fluorescence microscopic analysis; format: functional, cell-based; how it was run: as §1
MCF7 [13] = experiment: Induction of apoptosis in human MCF7 cells assessed as late apoptotic cells at 10 uM after 24 hrs by fluorescein-12-dUTP/propidium iodide staining based TUNEL assay; format: functional, cell-based
How it was run: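 About 1×10^5 MCF-7 cells/well in 24-well plates treated for 24 h. Cells fixed in 4% paraformaldehyde and permeabilized with 0.2% Triton X-100. Labelled with 50 µM fluorescein-12-dUTP and rTdT for 1 h at 37 °C, stopped with 2×SSC, counterstained with 1 mg/mL propidium iodide. Green TUNEL-positive nuclei scored by fluorescence microscopy.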

MCF7 [14] = experiment: Induction of apoptosis in human MCF7 cells assessed as expression in caspase 9 at 10 uM after 24 hrs by spectrofluorimetric analysis; format: functional, cell-based; how it was run: as §3
MCF7 [15] = experiment: Induction of apoptosis in human MCF7 cells assessed as chromatin condensation at 10 uM after 24 hrs by APOPercentage dye based light microscopic analysis; format: functional, cell-based
How it was run: (§5)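 1×10^4 MCF-7 cells grown 48 h to sub-confluence in 96-well plates, then exposed for 24 h. Medium replaced with medium containing APOPercentage dye (phosphatidylserine exposure) for 1 h. Purple-red cells imaged by light microscopy. Cells then lysed and released dye read at 550 nm, against vehicle control.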

MCF7 [16] = experiment: Cytotoxicity against human MCF7 cells assessed as growth inhibition after 48 hrs by MTT assay; format: functional, cell-based; conditions: MCF7, 48 h; how it was run: as §2
MCF7 [17] = experiment: Induction of apoptosis in human MCF7 cells assessed as reduction in cell volume at 10 uM after 24 hrs by APOPercentage dye based light microscopic analysis; format: functional; how it was run: as §5
MCF7 [18] = experiment: Induction of apoptosis in human MCF7 cells assessed as condensed chromatin formation at 10 uM after 24 hrs by Acridine orange-ethidium bromide dual staining based fluorescence microscopic analysis; format: functional, cell-based; how it was run: as §1
MCF7 [19] = experiment: Induction of apoptosis in human MCF7 cells assessed as condensed nuclei formation at 10 uM after 24 hrs by Acridine orange-ethidium bromide dual staining based fluorescence microscopic analysis; format: functional, cell-based; how it was run: as §1
MCF7 [20] = experiment: Induction of apoptosis in human MCF7 cells assessed as expression in caspase 8 at 10 uM after 24 hrs by spectrofluorimetric analysis; format: functional, cell-based; how it was run: as §3

C/C(=N/c1nnc(CCCc2c[nH]c3ccccc23)s1)c1cc2cc(Br)ccc2oc1=O
Activity (MCF7 [1]): Active | Activity (MCF7 [2]): Active | Activity (MCF7 [3]): Active | IC50 (Vero): 116 µM | Activity (MCF7 [4]): Active | inhibition (MCF7 [5]): Active | Activity (MCF7 [6]): Active | Activity (MCF7 [7]): inactive | Activity (MCF7 [8]): Active | Activity (MCF7 [9]): Active | Activity (MCF7 [10]): Active | Activity (MCF7 [11]): Active | Activity (MCF7 [12]): Active | Activity (MCF7 [13]): Active | Activity (MCF7 [14]): Active | Activity (MCF7 [15]): Active | IC50 (MCF7 [16]): 8.01 µM | Activity (MCF7 [17]): Active | Activity (MCF7 [18]): Active | Activity (MCF7 [19]): Active | Activity (MCF7 [20]): Active

C/C(=N/c1nnc(CCc2c[nH]c3ccccc23)s1)c1cc2cc(Br)ccc2oc1=O
IC50 (Vero): 43.1 µM | IC50 (MCF7 [16]): 36.1 µM

C/C(=N/c1nnc(Cc2c[nH]c3ccccc23)s1)c1cc2cc(Br)ccc2oc1=O
IC50 (Vero): 113 µM | IC50 (MCF7 [16]): 82.1 µM
